Data on seven compounds can be found in article PMC2812024 (Journal of medicinal chemistry, 2008).

Read-outs that look alike come from different tables or passages of the source. Where a SMILES comes first, the peptide text is derived from it. [ ]: non-standard residue; d: D form. The star is where a group is joined. Dmt = Cc1cc(O)cc(C)c1C[C@H](N)C(=O)O; Tic = O=C(O)[C@@H]1Cc2ccccc2CN1; NHBn = c1ccc(CN*)cc1 Bounds are passed on as bounds.

Data set [1] has as its target T1, μ-opioid receptor (Cavia porcellus, UniProt P97266). Put plainly: Electrically stimulated guinea-pig ileum. Also on record: species or system guinea pigs.
Data set [2] has as its system mice. Put plainly: Behavioural observation after icv injection. The class given is in vivo.
Data set [3] is described as follows: Enzymatic degradation in plasma. The conditions noted are these: 4 h, preliminary. It counts as in vitro ADME.
Data set [4] deals with mice. The experiment in a line: Tail-flick test after icv injection. It counts as in vivo, Swiss-Webster mice. In outline:
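Radiant heat on the dorsal tail surface of male Swiss-Webster mice (20–25 g), with latency to tail removal timed. Baseline 2–3 sec, cutoff 8 sec. Readings start 10 min after icv test compound (5 μL saline at bregma) and repeat every 10 min.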
(Hot-plate and tail-flick tests time the reaction to a heat stimulus.)

Data set [5] concerns mice. The experiment in a line: Hot-plate test after icv injection. The class given is in vivo, Swiss-Webster mice. The essentials:
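Male Swiss-Webster mice (20–25 g); test compound in saline, 5 μL icv at bregma (needle 2.3–3 mm deep), placement checked after sacrifice. Latency to jump, lick or shake hind paws on a 55 °C plate at 10 min post-injection, then every 10 min; baseline 5–10 sec, cutoff 30 sec.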

A short description of data set [6]: Enzymatic degradation in brain homogenate. The class given is in vitro ADME. The conditions noted are these: 2 h, preliminary.
The target of data set [7] is T1, μ-opioid receptor. The conditions noted are these: read-out: GPI IC50; μ agonism; ref Balboni et al.[5]; cited from earlier work.
The next data set addresses μ-opioid receptors (Rattus norvegicus, UniProt P33535). The conditions noted are these: read-out: Receptor affinity Ki^μ; reference compounds; ref Balboni et al.[5]; cited from earlier work.
The target of data set [8] is T2, δ-opioid receptor (Mus musculus, UniProt P32300). The settings on record: ref Balboni et al.[5], cited from earlier work.
Another data set deals with δ-opioid receptors (Rattus norvegicus, UniProt P33533). The conditions noted are these: ref Balboni et al.[5], cited from earlier work; for Ki: read-out: Receptor affinity Ki^δ, reference compounds.
Data set [9] has as its target T2, δ-opioid receptor. The experiment in a line: Electrically stimulated mouse vas deferens. The settings on record: MVD.
[10] abbreviates: 10 μg/mouse icv, sc naltrindole 3 mg/kg, naloxone 10 mg/kg 20 min before.

Chain of δ-opioid receptors (P33533 whole entry): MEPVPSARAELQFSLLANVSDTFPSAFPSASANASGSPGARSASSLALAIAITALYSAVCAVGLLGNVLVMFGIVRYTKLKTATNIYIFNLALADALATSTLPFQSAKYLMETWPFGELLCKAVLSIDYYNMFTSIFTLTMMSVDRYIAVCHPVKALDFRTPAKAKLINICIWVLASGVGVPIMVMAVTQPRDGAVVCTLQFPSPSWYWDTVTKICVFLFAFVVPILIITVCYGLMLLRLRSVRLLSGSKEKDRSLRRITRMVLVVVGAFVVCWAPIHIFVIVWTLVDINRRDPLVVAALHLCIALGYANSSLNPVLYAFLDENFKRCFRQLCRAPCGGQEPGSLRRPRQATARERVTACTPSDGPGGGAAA
T1 sequence (P97266 whole entry, looked up): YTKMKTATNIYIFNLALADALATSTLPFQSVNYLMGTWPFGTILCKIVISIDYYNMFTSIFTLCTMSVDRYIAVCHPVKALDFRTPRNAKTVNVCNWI
T2 sequence (P32300 whole entry): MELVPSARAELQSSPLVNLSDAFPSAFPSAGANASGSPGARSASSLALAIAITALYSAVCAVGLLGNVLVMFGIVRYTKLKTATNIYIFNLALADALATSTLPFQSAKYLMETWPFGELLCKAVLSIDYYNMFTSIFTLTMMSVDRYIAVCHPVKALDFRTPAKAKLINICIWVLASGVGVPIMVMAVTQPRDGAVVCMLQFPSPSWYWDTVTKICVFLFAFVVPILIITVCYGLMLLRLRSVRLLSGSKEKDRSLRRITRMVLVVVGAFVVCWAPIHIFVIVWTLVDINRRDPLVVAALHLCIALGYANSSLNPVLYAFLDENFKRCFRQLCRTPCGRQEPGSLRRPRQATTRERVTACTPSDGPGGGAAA
Chain of μ-opioid receptors (P33535 whole entry): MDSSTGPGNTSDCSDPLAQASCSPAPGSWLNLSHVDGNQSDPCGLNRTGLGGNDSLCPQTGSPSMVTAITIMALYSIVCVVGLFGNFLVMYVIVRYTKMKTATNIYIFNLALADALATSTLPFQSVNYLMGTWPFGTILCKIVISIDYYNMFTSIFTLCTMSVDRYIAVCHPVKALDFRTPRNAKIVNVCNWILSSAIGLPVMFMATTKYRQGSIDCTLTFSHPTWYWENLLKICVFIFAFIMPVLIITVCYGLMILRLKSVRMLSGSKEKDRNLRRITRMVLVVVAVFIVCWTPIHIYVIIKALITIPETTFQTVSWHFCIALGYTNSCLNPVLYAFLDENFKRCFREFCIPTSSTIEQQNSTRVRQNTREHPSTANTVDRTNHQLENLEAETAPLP

Broadly, the IC50 is the concentration needed to halve the response being measured. On μ-opioid receptor [1], `Cc1cc(O)cc(C)c1C[C@H](N)C(=O)N1Cc2ccccc2C[C@H]1C(=O)N[C@H](CC(=O)O)c1nc2ccccc2n1C` [Compound 11, H-Dmt-Tic-NH-(R)CH(CH2-COOH)-Bid(N^1-Me)] showed a 50% inhibitory concentration (IC50) of more than 10000 nM.
`Cc1cc(O)cc(C)c1C[C@H](N)C(=O)N1Cc2ccccc2C[C@H]1C(=O)N[C@H](CC(=O)O)C(=O)N(C)c1ccccc1` [Compound 9, H-Dmt-Tic-D-Asp-N(Me)-Ph]: the IC50 on μ-opioid receptor [1] is more than 10000 nM.
On the same count and under the same terms, to `Cc1cc(O)cc(C)c1C[C@H](N)C(=O)N1Cc2ccccc2C[C@H]1C(=O)N[C@@H](CC(=O)O)C(=O)N(C)c1ccccc1` [Compound 8, H-Dmt-Tic-Asp-N(Me)-Ph] belongs more than 10000 nM.
For `Cc1cc(O)cc(C)c1C[C@H](N)C(=O)N1Cc2ccccc2C[C@H]1C(=O)N[C@@H](CC(=O)O)c1nc2ccccc2n1C` [Compound 10, H-Dmt-Tic-NH-(S)CH(CH2-COOH)-Bid(N^1-Me)], the “μ agonism relative to 4” value at μ-opioid receptor [1] (GPI) was determined as 1.7 fold. The Convulsions result in the data set with mice [2] (highest doses) is given as “convulsions”. In the data set with mice [2] (same dose), the “Behavioural effects in mice” value is “sedated, quiet, easily handled, and moving slowly if at all”. For the same compound, the “Stability to enzymic degradation” value in data set [3] and in [6] was “fully stable” throughout. Moreover, the “Reversal of analgesia by naltrindole and naloxone, tail-flick test” value with mice [4] (setting [10]) is on record as “reversed”. Also, the “Analgesic effect, tail-flick test” value in the data set on mice [4] (icv injection, mice, Figure 1) was “dose dependent analgesic effect”. For the same compound, in the data set with mice [5] (setting [10]), the “Reversal of analgesia by naltrindole and naloxone, hot-plate test” value is given as “not in the hot-plate test”. Moreover, the “Analgesic effect, hot-plate test” value in the data set on mice [5] (icv injection, mice, Figure 1) is reported as “dose dependent analgesic effect”.
The term Ki denotes a dissociation constant, usually derived from enzyme kinetics or from competition with a known ligand. Consider H-Dmt-Tic-Gly-NH-Ph [Compound 1], for which the IC50 at μ-opioid receptor [7] was 2.57 nM; at δ-opioid receptor [8] (read-out: MVD IC50, δ agonism), 3.02 nM. The figures for the inhibitory constant (Ki) at μ-opioid receptors and on δ-opioid receptors were 0.16 nM and 0.042 nM, respectively. Also, at δ-opioid receptors, the “Selectivity Ki^μ/Ki^δ” value is listed as 4.
For the compound H-Dmt-Tic-Gly-NH-Bzl [Compound 2], on μ-opioid receptor [7], the IC50 is 2.69 nM. The Ki on μ-opioid receptors was 0.16 nM. Further, the “MVD pA2” value on δ-opioid receptor [8] (δ antagonism) was 9.25. Besides, at δ-opioid receptors, the Ki is 0.031 nM and the “Selectivity Ki^μ/Ki^δ” value is on record as 5.
For the compound `Cc1cc(O)cc(C)c1C[C@H](N)C(=O)N1Cc2ccccc2C[C@H]1C(=O)N[C@@H](CC(=O)O)C(=O)NCc1ccccc1` [Compound 13, H-Dmt-Tic-Asp-NH-Bzl] (H-[Dmt]-[Tic]-Asp-NHBn), the “δ antagonist activity, lower than 2” value on δ-opioid receptor [9] is listed as 5 fold.
